# Assay results taken from the M2OR odorant receptor database.
# Positions count from the first letter of the chain named.
# Columns and labels:
# Details in all cases: stereoisomer not certain
# OR1D5 (Homo sapiens) = molecular target: T1, OR1D5 (Homo sapiens) (UniProt P58170)
# T1 sequence (whole entry): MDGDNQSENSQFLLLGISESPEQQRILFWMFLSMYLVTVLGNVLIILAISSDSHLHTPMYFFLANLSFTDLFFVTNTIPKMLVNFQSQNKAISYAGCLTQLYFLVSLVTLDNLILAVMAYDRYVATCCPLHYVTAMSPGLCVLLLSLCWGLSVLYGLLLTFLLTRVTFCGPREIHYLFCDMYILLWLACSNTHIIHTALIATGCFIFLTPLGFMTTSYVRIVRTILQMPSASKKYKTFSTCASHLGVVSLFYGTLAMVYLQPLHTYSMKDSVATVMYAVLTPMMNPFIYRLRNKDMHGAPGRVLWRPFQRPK
# How it was run: (§1)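 Values were gathered from published papers (main text and supplementary material), with extra details requested from the original authors when needed, and checked for typos and inconsistencies. Each receptor–molecule pair is called responsive (active) if the original authors judged the measured signal statistically different from baseline, and non-responsive (inactive) otherwise. Assay methods varied by source, often transient mammalian cell-line luciferase assays. Recorded details include cell line, G-protein, co-transfected protein and tags.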
# OR1E1 (Homo sapiens) = molecular target: T2, OR1E1 (Homo sapiens) (UniProt P30953)
# T2 sequence (whole entry): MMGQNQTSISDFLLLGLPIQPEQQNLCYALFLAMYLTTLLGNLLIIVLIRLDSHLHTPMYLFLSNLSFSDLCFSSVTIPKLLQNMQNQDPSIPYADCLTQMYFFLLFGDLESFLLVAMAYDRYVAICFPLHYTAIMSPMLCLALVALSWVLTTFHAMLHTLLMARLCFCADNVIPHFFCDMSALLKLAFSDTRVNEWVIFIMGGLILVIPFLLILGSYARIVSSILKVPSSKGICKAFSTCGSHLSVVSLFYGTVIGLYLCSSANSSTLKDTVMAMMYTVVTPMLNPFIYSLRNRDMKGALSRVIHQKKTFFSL
# How it was run: as §1
# OR1E2 (Homo sapiens) = molecular target: T3, OR1E2 (Homo sapiens) (UniProt P47887)
# T3 sequence (whole entry): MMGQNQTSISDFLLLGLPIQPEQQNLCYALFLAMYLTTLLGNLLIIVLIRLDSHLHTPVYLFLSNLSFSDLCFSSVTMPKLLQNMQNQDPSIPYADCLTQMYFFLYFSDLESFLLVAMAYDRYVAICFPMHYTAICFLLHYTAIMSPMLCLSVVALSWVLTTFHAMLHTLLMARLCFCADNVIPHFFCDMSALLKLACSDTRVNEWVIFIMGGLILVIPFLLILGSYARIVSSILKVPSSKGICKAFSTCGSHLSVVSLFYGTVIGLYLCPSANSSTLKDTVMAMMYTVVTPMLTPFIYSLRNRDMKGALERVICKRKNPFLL
# How it was run: as §1
# OR1E2 = test system: T4, OR1E2
# T4 sequence (whole entry): T3 sequence (whole entry) with C27R
# How it was run: as §1
# OR1F1 (Homo sapiens) = molecular target: T5, OR1F1 (Homo sapiens) (UniProt O43749)
# T5 sequence (whole entry): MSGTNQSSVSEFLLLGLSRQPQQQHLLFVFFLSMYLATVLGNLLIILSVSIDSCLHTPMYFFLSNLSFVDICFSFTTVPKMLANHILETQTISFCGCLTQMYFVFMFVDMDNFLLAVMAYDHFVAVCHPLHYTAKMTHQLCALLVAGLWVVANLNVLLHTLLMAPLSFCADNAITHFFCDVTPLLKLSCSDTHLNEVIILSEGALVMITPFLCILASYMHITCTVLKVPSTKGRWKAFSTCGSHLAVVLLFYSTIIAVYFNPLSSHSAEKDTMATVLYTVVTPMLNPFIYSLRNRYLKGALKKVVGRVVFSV
# How it was run: as §1
# OR1F12P (Homo sapiens) = molecular target: T6, OR1F12P (Homo sapiens) (UniProt Q8NHA8)
# T6 sequence (whole entry): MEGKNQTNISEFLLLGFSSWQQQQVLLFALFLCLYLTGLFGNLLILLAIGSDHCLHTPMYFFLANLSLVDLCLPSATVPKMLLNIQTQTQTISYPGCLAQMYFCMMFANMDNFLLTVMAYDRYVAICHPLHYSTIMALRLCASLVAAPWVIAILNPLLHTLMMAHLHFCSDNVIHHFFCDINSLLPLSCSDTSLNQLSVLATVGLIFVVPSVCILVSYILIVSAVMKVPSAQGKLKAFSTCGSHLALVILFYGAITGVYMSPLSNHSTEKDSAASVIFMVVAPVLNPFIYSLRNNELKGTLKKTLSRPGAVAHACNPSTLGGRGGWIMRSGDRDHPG
# How it was run: as §1
# OR1F1 = test system: T7, OR1F1
# T7 sequence (whole entry): T5 sequence (whole entry) with F75S
# How it was run: as §1
# OR1G1 (Homo sapiens) = molecular target: T8, OR1G1 (Homo sapiens) (UniProt P47890)
# T8 sequence (whole entry): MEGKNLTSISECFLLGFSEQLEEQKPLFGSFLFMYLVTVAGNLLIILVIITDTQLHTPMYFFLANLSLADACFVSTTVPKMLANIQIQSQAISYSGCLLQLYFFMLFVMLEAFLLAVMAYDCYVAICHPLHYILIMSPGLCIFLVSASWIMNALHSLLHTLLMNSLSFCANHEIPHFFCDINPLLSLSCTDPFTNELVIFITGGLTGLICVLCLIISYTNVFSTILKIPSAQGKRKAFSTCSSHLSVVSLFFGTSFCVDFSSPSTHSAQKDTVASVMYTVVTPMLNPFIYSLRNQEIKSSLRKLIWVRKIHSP
# How it was run: as §1
# OR1I1 (Homo sapiens) = molecular target: T9, OR1I1 (Homo sapiens) (UniProt O60431)
# T9 sequence (whole entry): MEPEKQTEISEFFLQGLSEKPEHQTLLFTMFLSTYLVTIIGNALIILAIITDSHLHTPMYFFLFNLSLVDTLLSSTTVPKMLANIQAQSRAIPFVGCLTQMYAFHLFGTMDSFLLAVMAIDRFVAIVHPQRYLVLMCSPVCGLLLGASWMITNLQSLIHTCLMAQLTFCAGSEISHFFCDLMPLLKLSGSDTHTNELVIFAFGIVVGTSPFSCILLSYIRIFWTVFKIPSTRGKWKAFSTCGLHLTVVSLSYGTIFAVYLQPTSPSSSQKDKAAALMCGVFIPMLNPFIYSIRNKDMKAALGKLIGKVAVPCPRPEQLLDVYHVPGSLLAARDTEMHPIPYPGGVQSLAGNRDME
# How it was run: as §1
# OR1J1 (Homo sapiens) = molecular target: T10, OR1J1 (Homo sapiens) (UniProt Q8NGS3)
# T10 sequence (whole entry): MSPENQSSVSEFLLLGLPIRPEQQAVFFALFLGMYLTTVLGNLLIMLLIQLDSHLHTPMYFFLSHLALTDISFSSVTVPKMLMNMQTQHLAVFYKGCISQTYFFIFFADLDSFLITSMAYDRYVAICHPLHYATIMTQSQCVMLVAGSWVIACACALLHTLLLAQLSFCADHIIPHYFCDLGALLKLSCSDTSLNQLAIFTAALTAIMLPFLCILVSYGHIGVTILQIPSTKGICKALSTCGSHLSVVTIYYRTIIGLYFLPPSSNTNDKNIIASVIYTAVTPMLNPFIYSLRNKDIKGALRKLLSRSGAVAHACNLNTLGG
# How it was run: as §1
# OR1J2 (Homo sapiens) = molecular target: T11, OR1J2 (Homo sapiens) (UniProt Q8NGS2)
# T11 sequence (whole entry): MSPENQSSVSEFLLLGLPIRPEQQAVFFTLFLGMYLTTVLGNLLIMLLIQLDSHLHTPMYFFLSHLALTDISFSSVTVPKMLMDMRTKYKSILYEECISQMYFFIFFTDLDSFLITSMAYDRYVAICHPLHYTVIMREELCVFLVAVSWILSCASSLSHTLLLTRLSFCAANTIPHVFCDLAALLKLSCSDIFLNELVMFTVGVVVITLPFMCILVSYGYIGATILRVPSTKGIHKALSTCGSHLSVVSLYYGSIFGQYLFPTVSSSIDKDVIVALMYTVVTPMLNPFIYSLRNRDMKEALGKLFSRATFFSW
# How it was run: as §1
# OR1J4 (Homo sapiens) = molecular target: T12, OR1J4 (Homo sapiens) (UniProt Q8NGS1)
# T12 sequence (whole entry): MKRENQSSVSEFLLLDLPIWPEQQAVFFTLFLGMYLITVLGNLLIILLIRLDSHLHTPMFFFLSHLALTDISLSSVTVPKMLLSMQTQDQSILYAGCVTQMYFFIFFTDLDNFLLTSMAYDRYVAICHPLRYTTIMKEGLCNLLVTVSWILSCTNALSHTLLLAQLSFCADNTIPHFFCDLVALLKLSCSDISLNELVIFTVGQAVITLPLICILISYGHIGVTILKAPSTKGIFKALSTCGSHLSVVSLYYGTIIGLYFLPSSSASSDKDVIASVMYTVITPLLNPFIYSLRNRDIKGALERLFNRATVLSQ
# How it was run: as §1
# OR1K1 (Homo sapiens) = molecular target: T13, OR1K1 (Homo sapiens) (UniProt Q8NGR3)
# T13 sequence (whole entry): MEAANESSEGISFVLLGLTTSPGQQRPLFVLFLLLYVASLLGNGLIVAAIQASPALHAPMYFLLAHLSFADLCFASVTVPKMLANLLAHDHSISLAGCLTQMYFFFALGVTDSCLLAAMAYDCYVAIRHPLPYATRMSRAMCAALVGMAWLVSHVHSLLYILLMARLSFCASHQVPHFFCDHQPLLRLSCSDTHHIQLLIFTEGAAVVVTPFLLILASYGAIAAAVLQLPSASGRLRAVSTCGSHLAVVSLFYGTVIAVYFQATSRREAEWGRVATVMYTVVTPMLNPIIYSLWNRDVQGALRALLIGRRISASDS
# How it was run: as §1
# OR1L1 = test system: T14, OR1L1
# T14 sequence (whole entry): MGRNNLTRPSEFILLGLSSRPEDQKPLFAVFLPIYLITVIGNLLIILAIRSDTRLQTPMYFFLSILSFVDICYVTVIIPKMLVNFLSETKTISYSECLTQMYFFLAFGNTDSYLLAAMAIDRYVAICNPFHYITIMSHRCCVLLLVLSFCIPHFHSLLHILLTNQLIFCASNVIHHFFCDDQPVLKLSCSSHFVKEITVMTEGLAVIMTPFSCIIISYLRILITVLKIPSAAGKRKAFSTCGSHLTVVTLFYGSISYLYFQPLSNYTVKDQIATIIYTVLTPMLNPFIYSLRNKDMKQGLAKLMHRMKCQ
# How it was run: as §1
# OR1L1 (Homo sapiens) = molecular target: T15, OR1L1 (Homo sapiens) (UniProt Q8NH94)
# T15 sequence (whole entry): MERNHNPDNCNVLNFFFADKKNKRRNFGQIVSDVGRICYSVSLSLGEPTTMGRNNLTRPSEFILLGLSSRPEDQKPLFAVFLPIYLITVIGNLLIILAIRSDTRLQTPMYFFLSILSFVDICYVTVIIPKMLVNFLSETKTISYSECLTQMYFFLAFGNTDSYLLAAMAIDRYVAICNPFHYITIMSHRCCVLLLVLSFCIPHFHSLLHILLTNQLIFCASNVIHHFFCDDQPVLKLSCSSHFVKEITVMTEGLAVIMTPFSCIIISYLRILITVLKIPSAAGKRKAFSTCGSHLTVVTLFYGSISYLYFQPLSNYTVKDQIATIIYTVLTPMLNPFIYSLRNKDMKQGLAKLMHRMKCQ
# How it was run: as §1
SMILES,odorant receptor agonist call (OR1D5 (Homo sapiens)),odorant receptor agonist call (OR1E1 (Homo sapiens)),odorant receptor agonist call (OR1E2 (Homo sapiens)),odorant receptor agonist call (OR1E2),odorant receptor agonist call (OR1F1 (Homo sapiens)),odorant receptor agonist call (OR1F12P (Homo sapiens)),odorant receptor agonist call (OR1F1),odorant receptor agonist call (OR1G1 (Homo sapiens)),odorant receptor agonist call (OR1I1 (Homo sapiens)),odorant receptor agonist call (OR1J1 (Homo sapiens)),odorant receptor agonist call (OR1J2 (Homo sapiens)),odorant receptor agonist call (OR1J4 (Homo sapiens)),odorant receptor agonist call (OR1K1 (Homo sapiens)),odorant receptor agonist call (OR1L1),odorant receptor agonist call (OR1L1 (Homo sapiens))
CC1=NC(C)C(C)S1 (centres undefined),inactive,inactive,inactive,inactive,inactive,inactive,inactive,inactive,inactive,inactive,inactive,inactive,inactive,inactive,–
CCCCCCCCCC(=O)OC,–,–,–,–,–,–,–,active,–,–,–,–,–,–,–
CCCCCCCCCCCC(=O)O,–,–,–,–,–,–,–,inactive,–,–,–,–,–,–,–
CCCCCCC=CCCC=O,inactive,inactive,inactive,inactive,inactive,inactive,inactive,inactive,inactive,inactive,inactive,inactive,inactive,–,inactive
CC1=C(O)C(=O)C(C)O1 (centres undefined),inactive,inactive,inactive,inactive,inactive,inactive,inactive,inactive,inactive,inactive,inactive,inactive,inactive,inactive,–
